In ChEMBL document CHEMBL1130270, “Design of [R-(Z)]-(+)-alpha-(methoxyimino)-1-azabicyclo[2.2.2]octane-3-acetonitri le (SB 202026), a functionally selective azabicyclic muscarinic M1 agonist incorporating the N-methoxy imidoyl nitrile group as a novel ester bioisostere” (J Med Chem, 1997):

Legend:
Mus musculus [1] = test: Tremorigenic effects were assessed in mice after subcutaneous administration of the compound; format: functional; settings: sc
Procedure, shortened: (§1)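 Male CD1 mice (25-35 g), dosed sc. Tremor scored subjectively: 0 absent, 1 mild, 2 moderate, 3 severe.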

[2] = molecular target: Muscarinic acetylcholine receptor; test: In vitro affinity evaluated using [3H]- oxotremorine as radioligand in rat cerebral cortex for muscarinic acetylcholine receptor; format: tissue-based
[3] = molecular target: Muscarinic acetylcholine receptor; test: In vitro affinity evaluated using [3H]- quinuclidinyl benzilate as radioligand in rat cerebral cortex for muscarinic acetylcholine receptor; format: tissue-based
[4] = molecular target: T1, Muscarinic acetylcholine receptor M1 (Homo sapiens, UniProt P11229); test: In vitro affinity against human Muscarinic acetylcholine receptor M1 using quinuclidynyl benzylate (QNB)
T1 sequence (P11229 whole entry): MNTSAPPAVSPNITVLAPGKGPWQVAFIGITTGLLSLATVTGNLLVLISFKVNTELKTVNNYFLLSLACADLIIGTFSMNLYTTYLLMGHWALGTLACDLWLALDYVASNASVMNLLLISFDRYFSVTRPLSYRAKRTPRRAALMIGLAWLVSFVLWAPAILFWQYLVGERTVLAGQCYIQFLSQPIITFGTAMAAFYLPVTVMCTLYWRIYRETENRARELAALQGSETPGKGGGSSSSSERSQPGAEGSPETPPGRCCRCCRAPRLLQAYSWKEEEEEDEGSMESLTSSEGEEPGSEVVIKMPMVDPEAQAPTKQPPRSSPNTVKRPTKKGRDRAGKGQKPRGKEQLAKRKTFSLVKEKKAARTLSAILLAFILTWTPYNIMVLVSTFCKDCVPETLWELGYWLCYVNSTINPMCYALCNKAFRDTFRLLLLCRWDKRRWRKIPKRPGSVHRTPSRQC

[5] = molecular target: Muscarinic acetylcholine receptor M3 (Homo sapiens, UniProt P20309); test: In vitro affinity is evaluated, using quinuclidynyl benzylate (QNB) as radioligand in human cloned Muscarinic acetylcholine receptor M3
Muscarinic acetylcholine receptor M3, sequence (P20309 whole entry): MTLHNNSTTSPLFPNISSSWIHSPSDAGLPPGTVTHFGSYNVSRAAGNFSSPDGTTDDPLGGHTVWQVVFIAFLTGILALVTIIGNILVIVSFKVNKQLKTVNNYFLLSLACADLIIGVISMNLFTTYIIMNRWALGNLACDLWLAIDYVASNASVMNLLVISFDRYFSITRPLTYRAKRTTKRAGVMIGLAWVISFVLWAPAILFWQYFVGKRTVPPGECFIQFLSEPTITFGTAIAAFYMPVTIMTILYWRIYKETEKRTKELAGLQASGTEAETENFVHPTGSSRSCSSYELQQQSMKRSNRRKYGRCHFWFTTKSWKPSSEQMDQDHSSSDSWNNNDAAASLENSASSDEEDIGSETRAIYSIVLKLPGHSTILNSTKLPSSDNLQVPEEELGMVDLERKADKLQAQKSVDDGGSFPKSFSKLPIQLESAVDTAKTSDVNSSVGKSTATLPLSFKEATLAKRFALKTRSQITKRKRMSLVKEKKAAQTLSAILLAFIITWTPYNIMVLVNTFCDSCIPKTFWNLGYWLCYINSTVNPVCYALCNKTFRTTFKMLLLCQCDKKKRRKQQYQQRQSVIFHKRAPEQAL

[6] = molecular target: T2, Muscarinic acetylcholine receptor M2 (Homo sapiens, UniProt P08172); test: In vitro affinity is evaluated, using quinuclidynyl benzylate (QNB) as radioligand in human cloned Muscarinic acetylcholine receptor M2
T2 sequence (P08172 whole entry): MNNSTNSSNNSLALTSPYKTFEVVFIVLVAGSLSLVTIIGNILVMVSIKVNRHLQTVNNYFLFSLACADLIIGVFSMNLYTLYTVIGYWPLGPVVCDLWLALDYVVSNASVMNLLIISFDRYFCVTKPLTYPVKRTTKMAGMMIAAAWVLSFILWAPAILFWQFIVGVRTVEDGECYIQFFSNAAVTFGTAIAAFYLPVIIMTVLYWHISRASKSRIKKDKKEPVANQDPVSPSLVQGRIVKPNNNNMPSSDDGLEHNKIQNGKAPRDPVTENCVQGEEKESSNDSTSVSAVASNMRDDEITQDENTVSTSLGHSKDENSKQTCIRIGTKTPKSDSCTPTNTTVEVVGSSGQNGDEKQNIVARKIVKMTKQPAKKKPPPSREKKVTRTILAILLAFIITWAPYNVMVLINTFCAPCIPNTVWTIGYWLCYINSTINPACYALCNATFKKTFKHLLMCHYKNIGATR

[7] = molecular target: T3, Muscarinic acetylcholine receptor M4 (Homo sapiens, UniProt P08173); test: In vitro affinity is evaluated, using quinuclidynyl benzylate (QNB) as radioligand in human cloned Muscarinic acetylcholine receptor M4
T3 sequence (P08173 whole entry): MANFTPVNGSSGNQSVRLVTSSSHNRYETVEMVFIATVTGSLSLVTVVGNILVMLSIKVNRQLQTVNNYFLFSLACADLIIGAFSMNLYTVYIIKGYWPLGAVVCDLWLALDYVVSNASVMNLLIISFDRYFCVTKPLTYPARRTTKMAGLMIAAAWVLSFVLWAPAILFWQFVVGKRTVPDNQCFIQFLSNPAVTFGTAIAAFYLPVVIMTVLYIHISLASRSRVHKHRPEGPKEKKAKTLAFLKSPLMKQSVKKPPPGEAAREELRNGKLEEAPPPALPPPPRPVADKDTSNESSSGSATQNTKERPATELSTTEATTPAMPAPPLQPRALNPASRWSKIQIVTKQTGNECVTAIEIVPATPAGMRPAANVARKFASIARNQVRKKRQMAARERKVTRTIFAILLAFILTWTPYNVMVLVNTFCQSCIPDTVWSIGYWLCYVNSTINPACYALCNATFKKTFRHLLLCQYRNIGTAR

Rattus norvegicus [8] = test: Extrapyramidal effects was assessed from the dose producing tremors in anesthetized rats
Rattus norvegicus [9] = test: Dose producing 50 % fall in heart rate in anesthetized rats; format: functional
Procedure, shortened: (§2)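 Male Hooded Lister rats (300-380 g) under urethane anaesthesia, 37 °C. Increasing iv doses via femoral vein at 45 min intervals. BP recorded from carotid artery; HR derived from the BP signal. Peak effect within 1 min, expressed as % of predose. Value is the dose giving a transient 50% fall in mean BP or HR; 95% confidence limits.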

Rattus norvegicus [10] = organism: Rattus norvegicus; test: Dose inducing hippocampal rhythmic slow wave activity; format: functional, Hippocampus
Procedure, shortened: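 Male Hooded Lister rats (300-380 g) under urethane anaesthesia, pretreated with atropine methyl nitrate 0.1 mg/kg iv. Dosing iv via femoral vein, saline vehicle. Bipolar electrode in right hippocampal CA1; EEG sampled at 128 Hz. Read-out is change in mean theta power (3–7 Hz).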

[11] = Ratio of 50% fall blood pressure to that of rhythmic slow wave activity in anesthetized rats; format: functional
Procedure, shortened: (§3)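 Same anaesthetized-rat dosing as above. Ratio of iv dose giving a transient 50% fall in BP (or HR) to the iv dose giving an arecoline-equivalent (0.32 mg/kg) change in hippocampal theta power.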

[12] = Ratio of 50% fall in heart rate to that of […] slow wave activity in anesthetized rats; format: functional; procedure, shortened: as §3
Rattus norvegicus [13] = test: Dose producing 50 % fall in mean blood pressure in anesthetized rats; format: functional; procedure, shortened: as §2
[14] = Ratio of 50% fall in heart rate to that of in blood pressure in anesthetized rats; format: functional
[15] = Partition coefficient is determined in octanol/buffer solution at pH 12; format: physicochemical
Rattus norvegicus [16] = test: Dose producing 50% fall in heart rate in anesthetized rats; format: functional; procedure, shortened: as §2
Rattus norvegicus [17] = test: Dose producing […] rhythmic slow wave activity in anesthetized rats; format: functional
[18] = Dissociation constant is the negative logarithm of the equilibrium coefficient of the neutral and charged forms of the compound; format: physicochemical
Rattus norvegicus [19] = test: Dose producing 50% fall in blood pressure in anesthetized rats; format: functional; procedure, shortened: as §2
[20] = Distribution coefficient is the ratio of concentration in lipid phase to the concentration of compound in aqueous phase.; format: physicochemical
Procedure, shortened: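 Calculated for pH 7.3, not measured. D is the concentration of compound in the lipid phase divided by the concentration of all species in the aqueous phase.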

Mus musculus [21] = organism: Mus musculus; test: Extrapyramidal effects was assessed from the dose producing tremors; format: functional; procedure, shortened: as §1
Rattus norvegicus [22] = organism: Rattus norvegicus; test: Dose producing […] rhythmic slow wave activity in rat
[23] = Ratio of IC50 QNB to that of OXO-M was determined; format: functional
Procedure, shortened: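 Rat cerebral cortex binding: IC50 for displacement of the antagonist [3H]QNB divided by IC50 for displacement of the agonist [3H]oxotremorine-M, used as an efficacy index.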

[24] = Ratio of 50% fall in blood pressure to that of rhythmic slow wave activity in anesthetized rats; format: functional; procedure, shortened: as §3

Row | SMILES | IC50 [2] [nM] | IC50 [3] [nM] | Ratio [11] | Ratio [12] | ED50 (Rattus norvegicus [16]) [mg/kg] | ED Arec (Rattus norvegicus [17]) [mg/kg] | ED50 (Rattus norvegicus [19]) [mg/kg] | also measured
1 | CO/N=C(\C#N)[C@H]1CN2CCC1CC2 [SABCOMELINE] | 14 | 310 | >18.8 | >18.8 |  |  |  | ED50 (Mus musculus [1]): > 10 mg/kg; IC50 [4]: 170 nM; IC50 [5]: 60 nM; IC50 [6]: 180 nM; IC50 [7]: 90 nM; ED50 (Rattus norvegicus [8]): 0.12 mg/kg; ED50 (Rattus norvegicus [9]): > 0.32 mg/kg; ED Arec (Rattus norvegicus [10]): 0.017 mg/kg; ED50 (Rattus norvegicus [13]): > 0.32 mg/kg
2 | CO/N=C/[C@H]1CN2CC[C@H]1C2 |  |  |  |  |  |  |  | IC50 [4]: 10000 nM; IC50 [5]: 2200 nM; IC50 [6]: 220 nM; IC50 [7]: 1100 nM; Ratio [14]: 1.5
3 | CO/N=C(\Cl)C12CCCN(CC1)C2 (stereo unspecified) |  |  | 10 | 8.3 | 0.24 | 0.032 |  | logD [15]: 2.12
4 | CO/N=C(\F)C12CCCN(CC1)C2 (stereo unspecified) |  |  |  | 2 | 0.024 |  |  | logD [15]: 1.01
5 | CO/N=C(/C)C12CCCN(CC1)C2 (stereo unspecified) | 46 | 3400 | 1 | 0.6 | 0.042 | 0.068 | 0.068 | pKa [18]: 10.1; logD [15]: 1.65; logD [20]: -1.13
6 | CO/N=C(\C#N)[C@@H]1CN2CCC1CC2 | 140 | 1130 |  |  | > 1 | >1 | > 1 | 
7 | CC#CCO/N=C/[C@H]1CN2CC[C@H]1C2 | 115 | 2900 |  |  |  |  |  | 
8 | CO/N=C(\Cl)[C@@H]1CN2CC[C@H]1C2 | 100 | 8880 |  |  |  |  |  | 
9 | O=C1CCCN1CC#CCN1CCCC1 [OXOTREMORINE] |  |  |  |  |  |  |  | Activity (Mus musculus [21]): 3; ED50 (Mus musculus [1]): 0.07 mg/kg; ED Arec (Rattus norvegicus [22]): 0.023 mg/kg
10 | CCN1C(=O)CC2(CCN(C)CC2)C1=O |  |  |  |  |  |  |  | Activity (Mus musculus [21]): 8.6; ED50 (Mus musculus [1]): 3.8 mg/kg; ED Arec (Rattus norvegicus [22]): 0.35 mg/kg
11 | C=CCO/N=C/[C@H]1CN2CC[C@H]1C2 | 250 | 9700 |  |  |  |  |  | 
12 | CO/N=C(\C#N)C12CCN(CC1)C2 |  |  | 1.8 | 0.79 | 0.0044 | 0.0056 | 0.01 | IC50 [4]: 1650 nM; IC50 [5]: 300 nM; IC50 [6]: 240 nM; IC50 [7]: 495 nM
13 | CO/N=C(\F)[C@H]1CN2CC[C@H]1C2 | 8.5 |  |  |  |  |  |  | 
14 | CO/N=C(\Br)[C@@H]1CN2CC[C@H]1C2 | 170 | 2300 |  |  |  |  |  | 
15 | CO/N=C(/C#N)C1CN2CCC1CC2 (stereo unspecified) | 240 | 1300 |  |  |  |  |  | 
16 | CO/N=C(\C#N)[C@H]1CN2CC[C@H]1C2 | 23 | 2300 | 4.7 | 2.8 | 0.009 | 0.0032 | 0.015 | IC50 [4]: 1180 nM; IC50 [5]: 380 nM; IC50 [6]: 610 nM; IC50 [7]: 800 nM
17 | CO/N=C(\C#N)C1CN2CCC1CC2 (stereo unspecified) |  |  | >10.9 | >10.9 | > 0.56 |  |  | logD [15]: 1.56
18 | CO/N=C(\C#N)[C@@H]1CN2CC[C@H]1C2 | 21 | 3175 | 4.8 | 4.2 | 0.021 | 0.005 | 0.024 | IC50 [4]: 1500 nM; IC50 [5]: 1200 nM; IC50 [6]: 700 nM; IC50 [7]: 975 nM
19 | CCO/N=C/[C@H]1CN2CC[C@H]1C2 |  |  |  |  |  |  |  | ED50 (Rattus norvegicus [9]): > 1.8 mg/kg; Ratio [23]: 23; Ratio [24]: >7.8; Ratio [14]: >7.8
20 | COC(=O)C1=CCCN(C)C1 [ARECOLINE] |  |  |  |  | 0.024 | 0.32 | 0.022 | 
21 | C#CCO/N=C/[C@H]1CN2CC[C@H]1C2 |  |  |  |  |  |  |  | Ratio [14]: 3.7
22 | CO/N=C(\C)C1CN2CCC1CC2 (stereo unspecified) |  |  | >1 | >1 | > 0.32 |  | > 0.32 | logD [15]: 1.88
